Reference: ChEMBL document CHEMBL5104115, “Design, synthesis of novel triptolide-glucose conjugates targeting glucose Transporter-1 and their selective antitumor effect” (Eur J Med Chem, 2022)
The source made the active and inactive calls. The calls are words filed in the database; no cut-off is given here.

Experiments:
NCI-H1975 [1] = experiment: Cytotoxicity against Glut1 knocked down human NCI-H1975 cells transfected with KD2 assessed as decrease in cell viability incubated for 72 hrs by MTT assay; assay type: functional, cell-based; settings: NCI-H1975, 72 h
Outline: (§1)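 Stable Glut-1 knockdown (KD1, KD2, vector KD V) or overexpression (OE, vector OE V) NCI-H1975 cells made by 12 h lentiviral infection, 72 h culture, then 14 days puromycin selection; Glut-1 confirmed by Western blot. Cells seeded at 4000/well overnight, dosed over a concentration range or DMSO for 72 h. MTT read at 570 nm; IC50 from ≥3 replicates.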

[2] = MRT (0 to 3 hrs) in NCI-H1975 tumor bearing nude mouse model serum at 1 mg/kg, iv; assay type: ADME, organism-based
NCI-H1975 [3] = experiment: Cytotoxicity against human NCI-H1975 cells incubated for 72 hrs by MTT assay; assay type: functional, cell-based; settings: NCI-H1975, 72 h
Outline: (§2)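 Cells seeded at 4000/well, incubated overnight, then exposed to a range of concentrations, or DMSO vehicle, for 72 h. MTT (5 mg/mL solution) added for 4 h and formazan dissolved in DMSO. Absorbance read at 570 nm, and IC50 derived from the curves. Tumor lines were grown in RPMI 1640; HUVEC, HaCaT and LO2 were grown in DMEM, each with 10% FBS at 37 °C and 5% CO2.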

NCI-H460 [4] = experiment: Down regulation of RNA polymerase II in human NCI-H460 cells measured after 48 hrs by Western blotting analysis; assay type: functional, cell-based
Outline: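 NCI-H460 cells treated for 48 h, harvested by trypsinization and lysed on ice in NP-40 buffer (50 mmol/L Tris pH 8.0, 150 mmol/L NaCl, 1% NP-40). Protein quantified by BCA and resolved by SDS-PAGE. Blots probed for RNA Pol II (1:1000), with GAPDH as loading control, and detected by chemiluminescence.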

[5] = Stability in human serum measured upto 72 hrs by HPLC analysis; assay type: ADME, cell-free
Outline: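 15 µM test agent incubated with human or mouse serum at 37 °C for 0, 0.5, 1, 8, 12, 18, 60 and 72 h. Samples stored at −80 °C, protein precipitated with 200 µL methanol, vortexed and sonicated 5 min. Intact agent and released triptolide measured by HPLC at 220 nm, in duplicate.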

NCI-H460 [6] = experiment: Induction of apoptosis in human NCI-H460 cells assessed as early apoptotic cells at 20 uM measured after 48 hrs by Annexin V-FITC/PI staining method (reference value: 3.26%); assay type: functional
NCI-H1975 [7] = experiment: Antitumor activity against human NCI-H1975 cells xenografted in BALB/c nude mouse assessed as tumor growth inhibition at 2 mg/kg, ip, qd for 2 weeks relative to control; settings: NCI-H1975, 336 h, read-out: TGI
NCI-H1975 [8] = experiment: Cytotoxicity against human NCI-H1975 cells transfected with OE V overexpressing Glut1assessed as decrease in cell viability incubated for 72 hrs by MTT assay; assay type: functional, cell-based; settings: NCI-H1975, 72 h; outline: as §1
HT-29 = experiment: Cytotoxicity against human HT-29 cells incubated for 72 hrs by MTT assay; assay type: functional, cell-based; settings: HT-29, 72 h; outline: as §2
NCI-H460 [9] = experiment: Induction of apoptosis in human NCI-H460 cells assessed as late apoptotic cells at 50 uM measured after 48 hrs by Annexin V-FITC/PI staining method (reference value: 8.47%); assay type: functional
NCI-H460 [10] = experiment: Induction of apoptosis in human NCI-H460 cells assessed as early apoptotic cells at 1 uM measured after 48 hrs by Annexin V-FITC/PI staining method (reference value: 3.26%); assay type: functional
NCI-H460 [11] = experiment: Cytotoxicity against human NCI-H460 cells incubated for 72 hrs by MTT assay; assay type: functional, cell-based; settings: NCI-H460, 72 h; outline: as §2
[12] = Cytotoxicity against human HaCaT cells incubated for 72 hrs by MTT assay; assay type: toxicity, cell-based; outline: as §2
[13] = Drug distribution in NCI-H1975 tumor bearing nude mouse model assessed as tumor to liver ratio of triptolide metabolite at 2 mg/kg, iv by LC-MS analysis; assay type: ADME, organism-based; settings: in vivo
Outline: (§3)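 NCI-H1975 xenograft mice, tumors about 500 mm3, 3 per group, fasted 12 h with water available. Given 2 mg/kg iv and sacrificed 1 h later. Heart, liver, lung, kidney and tumor weighed and flash-frozen. 1.0 g tissue homogenized in 2.0 mL saline, methanol-precipitated, reconstituted. Parent, triptolide succinate and triptolide measured by LC-MS; tumor/organ ratios calculated.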

NCI-H460 [14] = experiment: Induction of apoptosis in human NCI-H460 cells assessed as viable cells at 1 uM measured after 48 hrs by Annexin V-FITC/PI staining method (reference value: 86.7%); assay type: functional; settings: read-out: Activity
[15] = Toxicity in BALB/c nude mouse xenografted with human NCI-H1975 cells assessed as loss of body weight at 1 to 2 mg/kg administered ip, qd for 2 weeks measured every 3 days; settings: in vivo, 336 h
[16] = Cytotoxicity against HUVEC incubated for 72 hrs by MTT assay; assay type: toxicity, cell-based; settings: human, HUVEC cells; outline: as §2
NCI-H460 [17] = experiment: Induction of apoptosis in human NCI-H460 cells assessed as late apoptotic cells at 20 uM measured after 48 hrs by Annexin V-FITC/PI staining method (reference value: 8.47%); assay type: functional
[18] = Toxicity in BALB/c nude mouse xenografted with human NCI-H1975 cells assessed as morphological change in heart at 1 to 2 mg/kg administered ip, qd for 2 weeks; settings: in vivo, 336 h
NCI-H1975 [19] = experiment: Cytotoxicity against Glut1 knocked down human NCI-H1975 cells transfected with KDV assessed as decrease in cell viability incubated for 72 hrs by MTT assay; assay type: functional, cell-based; settings: NCI-H1975, 72 h; outline: as §1
NCI-H460 [20] = experiment: Induction of apoptosis in human NCI-H460 cells assessed as viable cells at 20 uM measured after 48 hrs by Annexin V-FITC/PI staining method (reference value: 86.7%); assay type: functional; settings: read-out: Activity
[21] = Cytotoxicity against HUVEC transfected with OE overexpressing Glut1assessed as decrease in cell viability incubated for 72 hrs by MTT assay; assay type: toxicity, cell-based; settings: human, HUVEC cells transfected with OE overexpressing Glut1
Outline: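 HUVEC kept in DMEM with 10% FBS, made to overexpress Glut-1 (OE) or carry vector (OE V) by lentiviral infection and puromycin selection for 14 days, with Western blot check. Seeded at 4000 cells/well, treated over a concentration range or DMSO for 72 h, then MTT at 570 nm. IC50 taken from at least three replicates.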

[22] = Half life in NCI-H1975 tumor bearing nude mouse model serum at 1 mg/kg, iv; assay type: ADME, organism-based
[23] = Toxicity in BALB/c nude mouse xenografted with human NCI-H1975 cells assessed as reduction of cytoplasmic nuclei at 2 mg/kg administered ip, qd for 2 weeks; settings: in vivo, 336 h
[24] = Drug distribution in NCI-H1975 tumor bearing nude mouse model assessed as tumor to kidney ratio of triptolide metabolite at 2 mg/kg, iv by LC-MS analysis; assay type: ADME, organism-based; settings: in vivo; outline: as §3
NCI-H460 [25] = experiment: Induction of apoptosis in human NCI-H460 cells assessed as necrotic cells at 50 uM measured after 48 hrs by Annexin V-FITC/PI staining method (reference value: 1.62%); assay type: functional
HCT-116 = experiment: Cytotoxicity against human HCT-116 cells incubated for 72 hrs by MTT assay; assay type: functional, cell-based; settings: HCT-116, 72 h; outline: as §2

## CC(C)[C@]12O[C@H]1[C@@H]1O[C@]13[C@]1(O[C@H]1C[C@H]1C4=C(CC[C@@]13C)C(=O)OC4)[C@@H]2OC(=O)CCC(=O)O[C@H]1C(O)O[C@H](CO)[C@@H](O)[C@@H]1O (some centres not stated)
NCI-H1975 [1]
  IC50: 11.6 µM
[2]
  MRT last: 33.6 min
NCI-H1975 [3]
  IC50: 2.04 µM
NCI-H460 [4]
  Activity: Active
[5]
  Stability: Stable
NCI-H460 [6]
  Activity: 35.1%
NCI-H1975 [7]
  inhibition in vivo at 2 mg/kg: 90.4%
NCI-H1975 [8]
  IC50: 5.27 µM
HT-29
  IC50: 2.19 µM
NCI-H460 [9]
  Activity: 21.4%
NCI-H460 [10]
  Activity: 7.09%
NCI-H460 [11]
  IC50: 0.87 µM
[12]
  IC50 at 72 h: 6.54 µM
[13]
  Ratio: 9.3
NCI-H460 [14]
  viability at 1 µM: 84.6%
[15]
  Activity: Non-Toxic
[16]
  IC50 at 72 h: 8.55 µM
NCI-H460 [17]
  Activity: 27.4%
[18]
  Activity: Non-Toxic
NCI-H1975 [19]
  IC50: 2.87 µM
NCI-H460 [20]
  viability at 20 µM: 32.6%
[21]
  IC50 at 72 h: 3.17 µM
[22]
  half-life: 19.2 min
[23]
  Activity: Toxic
[24]
  Ratio: 18.8
NCI-H460 [25]
  Activity: 5.77%
HCT-116
  IC50: 1.95 µM
